{"data": "Measured values from different studies", "MAPK14": "Mitogen-activated protein kinase 14 (MAPK14, Homo sapiens, UniProt Q16539)", "Si": "Sucrase-isomaltase, intestinal (Si, Rattus norvegicus, UniProt P23739)", "Dihydrofolate reductase": "Dihydrofolate reductase (Bos taurus, UniProt P00376)", "note": "Lines come from different studies, so protocols differ."}
{"Structure (SMILES)": "c1ccc(-c2occc2-c2ccnc3ccccc23)nc1", "target": "MAPK14", "read-out": "enzyme activity", "action": "inhibitor", "method": "ADP detection", "IC50 [µM]": "> 30"}
{"Structure (SMILES)": "COc1cc(C(=O)O)ccc1O", "target": "Si", "read-out": "enzyme activity", "action": "inhibitor", "method": "absorbance", "IC50 [µM]": 1650}
{"Structure (SMILES)": "Fc1ccc(Cc2[nH]nc(-c3ccccn3)c2-c2ccnc3ccccc23)cc1", "target": "MAPK14", "read-out": "enzyme activity", "action": "inhibitor", "method": "ADP detection", "IC50 [µM]": 3.5}
{"Structure (SMILES)": "CC(=O)C1=NN(c2ccccc2)C(=C(C#N)C(=O)c2ccc(Nc3cnccn3)cc2)S1", "target": "Dihydrofolate reductase", "read-out": "enzyme activity", "action": "inhibitor", "IC50 [µM]": 1.95}
{"Structure (SMILES)": "CC(C)(C)NS(=O)(=O)c1cccc(C(=O)N2CC3(CCC4(CC4)CC3)c3cc(NS(C)(=O)=O)ccc32)c1", "target": "Kinesin-like protein KIFC1 (KIFC1, Homo sapiens, UniProt Q9BW19)", "read-out": "ATPase activity", "action": "inhibitor", "IC50 [µM]": "> 100"}
{"Structure (SMILES)": "NC(=O)c1nnn(Cc2cc(Cl)c(C(=O)c3ccc(Cl)cc3)c(Cl)c2)c1N", "target": "5-hydroxytryptamine receptor 1A (HTR1A, Homo sapiens, UniProt P08908)", "read-out": "cAMP", "action": "antagonist", "IC50 [µM]": 1.75}
{"Structure (SMILES)": "c1ccc(Cn2cc(-c3ccnc4ccccc34)c(-c3ccccn3)n2)cc1", "target": "MAPK14", "read-out": "enzyme activity", "action": "inhibitor", "method": "ADP detection", "IC50 [µM]": 3}
{"Structure (SMILES)": "COc1cc(C=O)cc(OC)c1O", "target": "Si", "read-out": "enzyme activity", "action": "inhibitor", "method": "absorbance", "IC50 [µM]": 1110}
{"Structure (SMILES)": "N=c1sc(C(=O)c2ccc(Nc3cnccn3)cc2)nn1-c1ccccc1", "target": "Dihydrofolate reductase", "read-out": "enzyme activity", "action": "inhibitor", "IC50 [µM]": 6.49}
{"Structure (SMILES)": "CNCc1cc(-c2cc(O)ccc2OC(F)(F)F)ccc1F", "target": "Estrogen receptor (ESR1, Homo sapiens, UniProt P03372, D538G)", "read-out": "coactivator recruitment", "method": "TR-FRET", "IC50 [µM]": "~18"}
{"Structure (SMILES)": "Oc1ccccc1-c1n[nH]cc1-c1ccnc2ccccc12", "target": "MAPK14", "read-out": "enzyme activity", "action": "inhibitor", "method": "ADP detection", "IC50 [µM]": 0.73}
{"Structure (SMILES)": "COc1ccc(N2N=C(C(=O)c3ccc(Nc4cnccn4)cc3)SC2=C(C#N)C#N)cc1", "target": "Dihydrofolate reductase", "read-out": "enzyme activity", "action": "inhibitor", "IC50 [µM]": 0.36}
